Published values of several laboratories.
Lines come from different studies, so protocols differ.
Observed: cell growth or viability

CC(=O)c1sc(=NN=C(C)c2c(O)c3ccccc3oc2=O)[nH]c1C — IC50 (human Skin fibroblast; MTT; 48 h): > 100 µM
O=C(N/N=C/c1c(O)ccc2ccccc12)c1cc(-c2ccc3ccccc3c2)n[nH]1 — IC50 (WM278; MTS; 48 h): 8 µM
CC1(C)CCC(CN2CCN(c3ccc(C(=O)NS(=O)(=O)c4ccc(NCC5CCOCC5)c([N+](=O)[O-])c4)c(Oc4cnc5[nH]ccc5c4)c3)CC2)=C(c2ccc(Cl)cc2)C1 — IC50 (MB002; 7 days): > 10 µM
COc1cc(Nc2nccc(-c3cnn4nc(OC)ccc34)n2)cc(C(F)(F)F)c1 — IC50 (T84; ATP luminescence): 1.3 µM
CN1CCN(CCOc2cc(OC3CCOCC3)c3c(Nc4c(Cl)ccc5c4OCO5)ncnc3c2)CC1 — IC50 (HD-MB03; 7 days): > 10 µM
CC(C)C[C@H](NC(=O)[C@H](Cc1ccccc1)NC(=O)c1cnccn1)B(O)O — IC50 (T84; ATP luminescence): 0.018 µM
CC(=NN=c1sc(N=Nc2ccccc2)c(C)n1C)c1c(O)c2ccccc2oc1=O — IC50 (human Skin fibroblast; MTT; 48 h): > 100 µM
Oc1ccc(Nc2nc(-c3ccc(Cl)cc3)cs2)cc1 — IC50 (WM278; MTS; 72 h): 23.6 µM
CC(=NN=c1scc(-c2ccccc2)n1C)c1c(O)c2ccccc2oc1=O — IC50 (human Skin fibroblast; MTT; 48 h): > 100 µM
Cn1ncnc1[C@H]1c2n[nH]c(=O)c3cc(F)cc(c23)N[C@@H]1c1ccc(F)cc1 — IC50 (MB002; 7 days): 0.00373 µM
